Numbering of substitutions follows the chain as printed. Calls of active or inactive are those of the source. The rule behind the calls is not given here.
Columns and labels:
[1] = test system: T1, Alpha-crystallin A chain (Homo sapiens), P02489 [R116C]; test: Induction of redissolving of aggregated alpha-crystallin A R116C mutant (unknown origin) at 200 uM incubated for 24 hrs by ThT-fluorescence based assay
T1 sequence (whole entry): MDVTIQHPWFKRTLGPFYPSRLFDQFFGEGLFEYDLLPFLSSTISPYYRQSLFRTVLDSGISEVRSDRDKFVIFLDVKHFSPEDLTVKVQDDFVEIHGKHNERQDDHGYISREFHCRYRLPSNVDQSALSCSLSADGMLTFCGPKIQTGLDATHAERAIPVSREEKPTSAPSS
Procedure, shortened: (§1)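 Purified mutant crystallin proteins, pre-formed into amyloid-like fibrils, were treated with compounds delivered in liposomes, with a liposome-only vehicle control. Redissolution was read as thioflavin T (ThT) fluorescence, n = 3.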

[2] = test system: T2, Alpha-crystallin A chain (Homo sapiens), P02489 [Y118D]; test: Induction of redissolving of aggregated alpha-crystallin A Y118D mutant (unknown origin) at 200 uM incubated for 24 hrs by ThT-fluorescence based assay; procedure, shortened: as §1
T2 sequence (whole entry): T1 sequence (whole entry) with C116R, Y118D

[3] = test system: T3, Gamma-crystallin C (Homo sapiens), P07315 [G129C]; test: Induction of redissolving of aggregated gamma-crystallin C G129C mutant (unknown origin) at 200 uM incubated for 24 hrs by ThT-fluorescence based assay; procedure, shortened: as §1
T3 sequence (whole entry): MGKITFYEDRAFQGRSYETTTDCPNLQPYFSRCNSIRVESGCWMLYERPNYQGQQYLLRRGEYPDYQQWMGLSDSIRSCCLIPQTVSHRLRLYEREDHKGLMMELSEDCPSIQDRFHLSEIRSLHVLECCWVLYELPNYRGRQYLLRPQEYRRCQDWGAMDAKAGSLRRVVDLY

[4] = target: Alpha-crystallin A chain (Homo sapiens, UniProt P02489, Y118D); test: Induction of redissolving of aggregated alpha-crystallin A Y118D mutant (unknown origin) incubated for 24 hrs by ThT-fluorescence based assay
Procedure, shortened: (§2)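 Dose–response EC50 for redissolving pre-formed amyloid-like fibrils of αA Y118D or αB R120G crystallin. Compounds were delivered in liposomes and the read-out was thioflavin T fluorescence.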

[5] = target: T4, Alpha-crystallin B chain (Homo sapiens, UniProt P02511, R120G); test: Induction of redissolving of aggregated alpha-crystallin B R120G mutant (unknown origin) incubated for 24 hrs by ThT-fluorescence based assay; procedure, shortened: as §2
[6] = test system: T1, Alpha-crystallin A chain (Homo sapiens), P02489 [R116C]; test: Induction of redissolving of aggregated alpha-crystallin A R116C mutant (unknown origin) at 200 uM incubated for 24 hrs by transmission-electron-microscopy
Procedure, shortened: (§3)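 Pre-formed amyloid-like fibrils of mutant crystallin proteins were treated with compounds in liposomes or with a liposome vehicle. Fibrillar structures were then examined by negative-stain transmission electron microscopy.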

[7] = test system: T2, Alpha-crystallin A chain (Homo sapiens), P02489 [Y118D]; test: Induction of redissolving of aggregated alpha-crystallin A Y118D mutant (unknown origin) at 200 uM incubated for 24 hrs by transmission-electron-microscopy; procedure, shortened: as §3
[8] = test system: T5, Alpha-crystallin B chain (Homo sapiens), P02511 [R120G]; test: Induction of redissolving of aggregated alpha-crystallin B R120G mutant (unknown origin) at 200 uM incubated for 24 hrs by transmission-electron-microscopy; procedure, shortened: as §3
T5 sequence (whole entry): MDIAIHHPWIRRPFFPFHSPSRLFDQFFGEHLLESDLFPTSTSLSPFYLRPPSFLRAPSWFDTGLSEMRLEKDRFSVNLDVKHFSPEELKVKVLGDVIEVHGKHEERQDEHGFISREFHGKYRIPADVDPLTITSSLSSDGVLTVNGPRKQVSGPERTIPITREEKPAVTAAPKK

[9] = test system: T3, Gamma-crystallin C (Homo sapiens), P07315 [G129C]; test: Induction of redissolving of aggregated gamma-crystallin C G129C mutant (unknown origin) at 200 uM incubated for 24 hrs by transmission-electron-microscopy; procedure, shortened: as §3
[10] = test system: T6, Gamma-crystallin D (Homo sapiens), P07320 [W43R]; test: Induction of redissolving of aggregated gamma-crystallin D W43R mutant (unknown origin) at 200 uM incubated for 24 hrs by transmission-electron-microscopy; procedure, shortened: as §3
T6 sequence (whole entry): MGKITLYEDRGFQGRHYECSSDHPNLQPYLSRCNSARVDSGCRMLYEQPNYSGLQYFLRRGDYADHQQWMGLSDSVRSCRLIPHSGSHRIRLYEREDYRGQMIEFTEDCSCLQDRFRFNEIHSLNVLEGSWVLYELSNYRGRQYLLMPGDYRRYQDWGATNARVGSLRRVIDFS

[11] = test system: T7, Beta-crystallin B2 (Homo sapiens), P43320 [R188H]; test: Induction of redissolving of aggregated beta-crystallin B2 R188H mutant (unknown origin) at 200 uM incubated for 24 hrs by transmission-electron-microscopy; procedure, shortened: as §3
T7 sequence (whole entry): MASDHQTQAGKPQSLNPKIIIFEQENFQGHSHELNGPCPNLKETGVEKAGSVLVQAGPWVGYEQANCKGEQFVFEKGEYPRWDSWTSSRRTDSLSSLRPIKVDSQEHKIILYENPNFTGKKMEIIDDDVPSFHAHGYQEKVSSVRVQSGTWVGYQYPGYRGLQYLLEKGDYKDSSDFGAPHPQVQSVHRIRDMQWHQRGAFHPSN

[12] = target: T4, Alpha-crystallin B chain; test: Inhibition of alpha-crystallin B R120G mutant (unknown origin)-induced intracellular protein aggregation expressed in human HeLa cells or HLE-B3 cells incubated for 6 to 8 hrs by fluorescence microscopy relative to untreated control; format: cell-based

Chain of Alpha-crystallin A chain (P02489 whole entry Y118D): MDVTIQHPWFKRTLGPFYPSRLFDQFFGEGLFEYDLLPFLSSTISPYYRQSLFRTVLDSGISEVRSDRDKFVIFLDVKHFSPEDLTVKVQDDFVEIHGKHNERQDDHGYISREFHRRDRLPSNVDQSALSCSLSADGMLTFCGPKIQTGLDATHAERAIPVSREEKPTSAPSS

Row | EC50 [12] | Compound | Activity [1] | Activity [2] | Activity [3] | EC50 [4] [µM] | EC50 [5] [µM] | Activity [6] | Activity [7] | Activity [8] | Activity [9] | Activity [10] | Activity [11]
1 |  | C[C@H](CCCC(C)(C)O)[C@H]1CC[C@@]2(C)C3=C(CC[C@]12C)[C@@]1(C)CC[C@H](O)C(C)(C)[C@@H]1CC3 | Active | Active | Active | 0.0356 | 3.12 | Active | Active | Active | Active | Active | Active
2 | Not Active | C[C@H](CCCC(C)(C)O)[C@H]1CC[C@@]2(C)[C@@]34CC[C@H]5C(C)(C)/C(=N/O)CC[C@]5(C)[C@]3(CC[C@]12C)O4 | inactive | inactive | inactive |  |  | inactive | inactive | inactive | inactive | inactive | inactive

Reference: ChEMBL document CHEMBL4196177, “Synthesis, Evaluation, and Structure-Activity Relationship Study of Lanosterol Derivatives To Reverse Mutant-Crystallin-Induced Protein Aggregation” (J Med Chem, 2018)
